Experimental data as given in ChEMBL document CHEMBL1667759, “Molecular modeling study and synthesis of quinazolinone-arylpiperazine derivatives as α1-adrenoreceptor antagonists” (Eur J Med Chem, 2011).
Counter-ions that a name gives are not always drawn.

Key:
Format in all cases: functional
Felis catus [1] = test: Hypotensive activity in normotensive cat assessed as reduction in systolic blood pressure at 500 mg/kg, iv; details: Artery
Summary of the method: (§1)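 Male cats (2e3 kg), acclimatized 7 days at 22 °C with 12 h light/dark cycle; groups of six. Single 500 mg/kg dose injected via femoral vein, flushed with 1 mL saline. Systolic and diastolic pressure recorded with mercury manometer on smoked kymograph; mean ± SD and % change versus control, significance by one-way ANOVA at P < 0.05. Experiments run 8–10 a.m.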

Felis catus [2] = test: Hypotensive activity in normotensive cat assessed as reduction in diastolic blood pressure at 500 mg/kg, iv; details: Artery; summary of the method: as §1
Rattus norvegicus = organism: Rattus norvegicus; test: Vasodilatory activity in Wistar rat aortic rings without endothelium assessed as reduction in norepinephrine hydrochloride-induced vasoconstriction; details: Wister, Aorta
Summary of the method: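 Thoracic aortic rings from male Wister rats (250e350 g), killed by cervical dislocation and bleeding after light ether anaesthesia. Contraction to norepinephrine hydrochloride (10^-6 M) measured before and after increasing compound concentrations; compounds dissolved in DMSO (0.01 M stock), with DMSO-alone controls. IC50 = concentration giving 50% reduction of maximal NE contracture, derived by best-fit line.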

Work on `CCOC(=O)c1nc2cc(OC)c(OC)cc2c(=O)n1NC(=O)CN1CCN(c2ccccc2OC)CC1` yielded an inhibition in vivo at 500 mg/kg (Felis catus [1]) of 2.22% and an inhibition in vivo at 500 mg/kg (Felis catus [2]) of 4.02%.
`COc1cc2nc(C)n(NC(=O)CCN3CCN(c4ccccc4)CC3)c(=O)c2cc1OC` gave an inhibition in vivo at 500 mg/kg (Felis catus [1]) of 15.6% and an inhibition in vivo at 500 mg/kg (Felis catus [2]) of 13.9%.
In the case of `COc1ccccc1N1CCN(CC(=O)Nn2c(C)nc3ccccc3c2=O)CC1`, the inhibition in vivo at 500 mg/kg (Felis catus [1]) is reported as 0% and the inhibition in vivo at 500 mg/kg (Felis catus [2]) is reported as 0%.
`COc1cc2nc(C)n(NC(=O)CCN3CCN(c4ccc([N+](=O)[O-])cc4)CC3)c(=O)c2cc1OC` showed an inhibition in vivo at 500 mg/kg (Felis catus [1]) of 5% and an inhibition in vivo at 500 mg/kg (Felis catus [2]) of 6.82%.
`COc1cc2nc(C)n(NC(=O)CCN3CCN(c4ccccc4OC)CC3)c(=O)c2cc1OC` gave an IC50 (Rattus norvegicus) of 201 µM, an inhibition in vivo at 500 mg/kg (Felis catus [1]) of 42.2% and an inhibition in vivo at 500 mg/kg (Felis catus [2]) of 40%.
Work on `COc1cc2nc(N3CCN(C(=O)c4ccco4)CC3)nc(N)c2cc1OC` [PRAZOSIN HYDROCHLORIDE] yielded an IC50 (Rattus norvegicus) of 487 µM, an inhibition in vivo at 500 mg/kg (Felis catus [1]) of 29% and an inhibition in vivo at 500 mg/kg (Felis catus [2]) of 29%.
Compound `COc1cc2nc(C)n(NC(=O)CCN3CCN(C(=O)c4ccco4)CC3)c(=O)c2cc1OC` has an inhibition in vivo at 500 mg/kg (Felis catus [1]) of 9.38% and an inhibition in vivo at 500 mg/kg (Felis catus [2]) of 11.1%.
In the case of `COc1cc2nc(C)n(NC(=O)CN3CCN(c4ccccc4OC)CC3)c(=O)c2cc1OC`, the inhibition in vivo at 500 mg/kg (Felis catus [1]) is reported as 3.13% and the inhibition in vivo at 500 mg/kg (Felis catus [2]) is reported as 2.78%.
With `CCOC(=O)c1nc2cc(OC)c(OC)cc2c(=O)n1NC(=O)CCN1CCN(c2ccccc2OC)CC1` the IC50 (Rattus norvegicus) was 400 µM, the inhibition in vivo at 500 mg/kg (Felis catus [1]) was 12.4% and the inhibition in vivo at 500 mg/kg (Felis catus [2]) was 13.9%.
With `COc1ccccc1N1CCN(Cc2nc3ccccc3c(=O)[nH]2)CC1` the IC50 (Rattus norvegicus) was 303 µM, the inhibition in vivo at 500 mg/kg (Felis catus [1]) was 23.7% and the inhibition in vivo at 500 mg/kg (Felis catus [2]) was 21.7%.
